Measured values as given in ChEMBL document CHEMBL1221237, “Synthesis of N-aryl-3-(indol-3-yl)propanamides and their immunosuppressive activities” (Bioorg Med Chem Lett, 2010).
Activity calls are given as the source filed them. No cut-off for these calls is given here.

Legend:
Splenocyte [1] = test: (§1) Immunosuppressive activity in C57BL/6 mouse splenocytes assessed as inhibition of concanavalin A-induced cell proliferation at 90 uM after 72 hrs by MTT assay; assay type: functional
Procedure, shortened: (§2)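 Splenocytes pooled from two spleens of 8-week-old female C57BL/6 mice, red cells lysed with 20 mM Tris-HCl/140 mM NH4Cl, seeded 1.5×10^5/well. Stimulated with 1 μg/mL ConA, compounds diluted from DMSO into RPMI with 10% FCS and 50 μM mercaptoethanol. 72 h at 37 °C, 5% CO2. MTT 4 h, OD 570 nm, sextuplicate. Inhibition = (control OD − treated OD)/control OD × 100.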

Splenocyte [2] = test: (§3) Immunosuppressive activity in C57BL/6 mouse splenocytes assessed as inhibition of concanavalin A-induced cell proliferation at 30 uM after 72 hrs by MTT assay; assay type: functional; procedure, shortened: as §2
[3] = as §1; assay type: functional; conditions: C57BL/6, Splenocyte; procedure, shortened: as §2
[4] = molecular target: High affinity nerve growth factor receptor (Homo sapiens, UniProt P04629); test: Inhibition of recombinant TrkA after 1 hr
Procedure, shortened: (§4)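 Recombinant kinase with substrate and 10 μM ATP, 1 h incubation. Compound at 10 final concentrations, 3.16 nM-100 μM. Activity read by AlphaScreen Protein-A detection after bead-mix stop; IC50 derived.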

[5] = molecular target: Serine/threonine-protein kinase pim-1 (Homo sapiens, UniProt P11309); test: Inhibition of recombinant Pim1 after 1 hr; procedure, shortened: as §4
[6] = molecular target: Tyrosine-protein kinase Yes (Homo sapiens, UniProt P07947); test: Inhibition of recombinant YES after 1 hr; procedure, shortened: as §4
[7] = molecular target: Homeodomain-interacting protein kinase 1 (Homo sapiens, UniProt Q86Z02); test: Inhibition of recombinant HIPK1 after 1 hr; procedure, shortened: as §4
Mus musculus [8] = test: Immunosuppressive activity in delayed-type hypersensitivity BALB/C mouse model assessed as inhibition of sheep RBC-induced foot-pad swelling at 50 to 120 mg/kg, po qd for 5 days measured after 24 hrs last post dose; assay type: functional; conditions: dose mg/kg 50-120
Procedure, shortened: (§5)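 Groups of five female BALB/c mice, 8-9 weeks old, primed iv with 5×10^6 SRBC in PBS. Compound in olive oil given orally daily for 5 days, from priming to challenge. Day 4: 3-4×10^8 SRBC into right hind footpad, PBS into left. Swelling difference read 24 h later; inhibition taken against untreated controls. Mean ± SEM, Dunnett test.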

[9] = (§6) Immunosuppressive activity in C57BL/6 mouse splenocytes assessed as inhibition of cell proliferation after 72 hrs by MTT assay; assay type: functional, cell-based; conditions: C57BL/6, Splenocyte; procedure, shortened: as §2
Aurora kinase A = molecular target: T1, Aurora kinase A (Homo sapiens, UniProt O14965); test: Inhibition of recombinant aurora A after 1 hr; procedure, shortened: as §4
T1 sequence (O14965 whole entry): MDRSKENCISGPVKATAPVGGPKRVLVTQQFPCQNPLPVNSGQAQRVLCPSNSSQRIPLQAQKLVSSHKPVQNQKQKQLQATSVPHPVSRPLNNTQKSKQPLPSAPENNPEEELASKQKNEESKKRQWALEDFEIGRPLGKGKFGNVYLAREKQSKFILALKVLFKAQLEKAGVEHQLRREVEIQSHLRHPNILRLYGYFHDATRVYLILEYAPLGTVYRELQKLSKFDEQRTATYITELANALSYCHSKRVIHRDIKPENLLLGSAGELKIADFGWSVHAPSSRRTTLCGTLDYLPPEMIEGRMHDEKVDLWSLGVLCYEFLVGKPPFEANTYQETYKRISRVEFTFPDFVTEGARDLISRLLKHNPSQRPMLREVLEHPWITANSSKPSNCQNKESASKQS

[10] = molecular target: Vascular endothelial growth factor receptor 2 (Homo sapiens, UniProt P35968); test: Inhibition of recombinant KDR after 1 hr; procedure, shortened: as §4
[11] = molecular target: T2, Tyrosine-protein kinase JAK3 (Homo sapiens, UniProt P52333); test: Inhibition of recombinant JAK3 after 1 hr; procedure, shortened: as §4
T2 sequence (P52333 whole entry): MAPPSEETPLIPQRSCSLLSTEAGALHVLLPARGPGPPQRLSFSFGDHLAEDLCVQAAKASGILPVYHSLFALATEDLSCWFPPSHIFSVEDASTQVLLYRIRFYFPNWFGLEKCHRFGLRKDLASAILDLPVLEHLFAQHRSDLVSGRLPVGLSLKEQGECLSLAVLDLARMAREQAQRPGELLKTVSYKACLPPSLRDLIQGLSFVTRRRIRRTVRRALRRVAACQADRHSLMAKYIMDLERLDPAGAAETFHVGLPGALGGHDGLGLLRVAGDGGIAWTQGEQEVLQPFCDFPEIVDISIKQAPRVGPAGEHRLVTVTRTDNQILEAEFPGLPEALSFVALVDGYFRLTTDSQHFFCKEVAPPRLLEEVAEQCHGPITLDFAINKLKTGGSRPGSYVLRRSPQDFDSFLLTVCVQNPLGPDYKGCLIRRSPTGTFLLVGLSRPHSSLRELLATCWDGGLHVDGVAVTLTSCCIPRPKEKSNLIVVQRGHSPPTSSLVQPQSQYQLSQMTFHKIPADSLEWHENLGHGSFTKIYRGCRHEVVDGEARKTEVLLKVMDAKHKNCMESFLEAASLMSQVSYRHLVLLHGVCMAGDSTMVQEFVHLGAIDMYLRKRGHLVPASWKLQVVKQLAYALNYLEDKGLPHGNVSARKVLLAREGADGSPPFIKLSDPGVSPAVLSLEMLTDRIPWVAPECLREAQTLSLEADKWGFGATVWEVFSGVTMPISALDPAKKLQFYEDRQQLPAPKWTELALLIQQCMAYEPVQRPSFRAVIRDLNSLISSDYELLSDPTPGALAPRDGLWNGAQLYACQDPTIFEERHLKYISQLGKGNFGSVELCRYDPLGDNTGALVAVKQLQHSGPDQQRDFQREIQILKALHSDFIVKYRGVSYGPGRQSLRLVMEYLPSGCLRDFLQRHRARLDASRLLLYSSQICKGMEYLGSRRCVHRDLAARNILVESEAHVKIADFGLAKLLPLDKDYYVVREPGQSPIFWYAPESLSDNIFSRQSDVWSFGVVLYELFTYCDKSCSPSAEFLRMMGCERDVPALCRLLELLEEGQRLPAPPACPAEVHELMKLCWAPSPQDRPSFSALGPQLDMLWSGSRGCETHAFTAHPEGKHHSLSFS

[12] = Inhibition of recombinant ERK after 1 hr; procedure, shortened: as §4
[13] = molecular target: Tyrosine-protein kinase JAK2 (Homo sapiens, UniProt O60674); test: Inhibition of recombinant JAK2 after 1 hr; procedure, shortened: as §4
[14] = as §3; assay type: functional; conditions: C57BL/6, Splenocyte; procedure, shortened: as §2
[15] = molecular target: Tyrosine-protein kinase ABL1 (Homo sapiens, UniProt P00519); test: Inhibition of recombinant c-Abl after 1 hr; procedure, shortened: as §4
[16] = Cytotoxicity in C57BL/6 mouse splenocytes assessed as reduction of cell viability at 90 uM after 48 hrs by MTT assay; assay type: cell-based; conditions: splenocyte
Mus musculus [17] = test: Immunosuppressive activity in delayed-type hypersensitivity BALB/C mouse model assessed as inhibition of sheep RBC-induced foot-pad swelling at 50 mg/kg, po qd for 5 days measured after 24 hrs last post dose; assay type: functional, organism-based; set-up: dose 50 mg/kg; procedure, shortened: as §5
Mus musculus [18] = test: Acute toxicity in BALB/C mouse at 50 to 120 mg/kg, po qd for 5 days; assay type: organism-based; set-up: dose 50-120 mg/kg, route oral; conditions: in vivo, 120 h
Procedure, shortened: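 Female BALB/C mice, 8-9 weeks old, groups of five. Dosed orally once daily for 5 days in olive oil, from priming to challenge, within a DTH study: primed iv with 5×10^6 SRBC, footpad challenge with SRBC on day 4. Acute toxicity judged by observation against untreated control mice over the 5-day treatment.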

Splenocyte [19] = test: as §6; assay type: functional, cell-based; procedure, shortened: as §2
Mus musculus [20] = test: Immunosuppressive activity in delayed-type hypersensitivity po dosed BALB/C mouse model assessed as inhibition of sheep RBC-induced foot-pad swelling administered qd for 5 days measured after 24 hrs last post dose; assay type: functional, organism-based; procedure, shortened: as §5

Serine/threonine-protein kinase pim-1, sequence (P11309 whole entry): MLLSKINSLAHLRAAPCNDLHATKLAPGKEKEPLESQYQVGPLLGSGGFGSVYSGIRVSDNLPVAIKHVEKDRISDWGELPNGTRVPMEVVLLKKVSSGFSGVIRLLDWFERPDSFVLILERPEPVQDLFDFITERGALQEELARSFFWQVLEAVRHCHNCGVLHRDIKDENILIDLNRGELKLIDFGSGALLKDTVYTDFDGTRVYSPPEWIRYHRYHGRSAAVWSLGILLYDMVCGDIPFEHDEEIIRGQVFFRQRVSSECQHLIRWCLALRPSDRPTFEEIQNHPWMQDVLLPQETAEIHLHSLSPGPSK
Tyrosine-protein kinase Yes, sequence (P07947 whole entry): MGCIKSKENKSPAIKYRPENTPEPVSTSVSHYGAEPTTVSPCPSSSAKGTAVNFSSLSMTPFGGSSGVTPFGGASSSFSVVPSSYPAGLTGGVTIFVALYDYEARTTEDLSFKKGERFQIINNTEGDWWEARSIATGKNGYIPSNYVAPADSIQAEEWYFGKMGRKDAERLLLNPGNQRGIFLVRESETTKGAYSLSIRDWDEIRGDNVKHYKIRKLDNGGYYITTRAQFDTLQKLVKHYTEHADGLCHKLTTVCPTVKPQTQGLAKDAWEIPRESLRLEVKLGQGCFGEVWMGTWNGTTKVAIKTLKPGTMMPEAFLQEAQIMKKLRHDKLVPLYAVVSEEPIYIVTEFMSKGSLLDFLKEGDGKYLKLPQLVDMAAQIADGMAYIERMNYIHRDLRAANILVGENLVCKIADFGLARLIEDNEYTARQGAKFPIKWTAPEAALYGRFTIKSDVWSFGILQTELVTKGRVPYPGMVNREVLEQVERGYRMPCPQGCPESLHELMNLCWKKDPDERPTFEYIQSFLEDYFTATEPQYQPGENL
Tyrosine-protein kinase JAK2, sequence (O60674 whole entry): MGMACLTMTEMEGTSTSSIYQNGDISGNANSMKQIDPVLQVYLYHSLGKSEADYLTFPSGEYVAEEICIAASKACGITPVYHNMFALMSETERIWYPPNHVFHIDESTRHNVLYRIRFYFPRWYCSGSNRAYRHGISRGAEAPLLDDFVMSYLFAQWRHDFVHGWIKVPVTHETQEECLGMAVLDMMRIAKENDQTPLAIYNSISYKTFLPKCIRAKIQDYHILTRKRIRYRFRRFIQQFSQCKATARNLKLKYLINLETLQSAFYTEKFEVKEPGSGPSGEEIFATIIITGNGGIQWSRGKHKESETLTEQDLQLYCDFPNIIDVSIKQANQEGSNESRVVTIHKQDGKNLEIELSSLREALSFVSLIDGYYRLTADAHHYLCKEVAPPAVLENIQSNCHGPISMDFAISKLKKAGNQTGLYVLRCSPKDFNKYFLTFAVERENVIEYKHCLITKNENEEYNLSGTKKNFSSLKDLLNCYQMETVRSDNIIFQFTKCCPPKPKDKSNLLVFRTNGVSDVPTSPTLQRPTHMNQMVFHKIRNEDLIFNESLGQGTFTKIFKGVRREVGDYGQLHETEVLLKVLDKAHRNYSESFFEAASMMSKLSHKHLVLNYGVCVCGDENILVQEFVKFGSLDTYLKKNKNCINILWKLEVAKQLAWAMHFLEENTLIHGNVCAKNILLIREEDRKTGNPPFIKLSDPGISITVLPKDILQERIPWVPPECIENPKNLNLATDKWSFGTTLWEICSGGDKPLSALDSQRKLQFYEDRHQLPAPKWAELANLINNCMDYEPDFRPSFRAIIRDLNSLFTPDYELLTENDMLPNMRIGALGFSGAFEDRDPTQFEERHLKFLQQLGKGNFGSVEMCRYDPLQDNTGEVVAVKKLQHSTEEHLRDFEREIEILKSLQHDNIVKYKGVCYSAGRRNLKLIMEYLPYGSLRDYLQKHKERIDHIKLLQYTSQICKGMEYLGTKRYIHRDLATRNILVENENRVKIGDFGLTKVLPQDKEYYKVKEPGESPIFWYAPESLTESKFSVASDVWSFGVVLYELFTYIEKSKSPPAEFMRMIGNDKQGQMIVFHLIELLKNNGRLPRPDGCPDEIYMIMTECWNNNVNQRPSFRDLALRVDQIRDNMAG
Vascular endothelial growth factor receptor 2, sequence (P35968 whole entry): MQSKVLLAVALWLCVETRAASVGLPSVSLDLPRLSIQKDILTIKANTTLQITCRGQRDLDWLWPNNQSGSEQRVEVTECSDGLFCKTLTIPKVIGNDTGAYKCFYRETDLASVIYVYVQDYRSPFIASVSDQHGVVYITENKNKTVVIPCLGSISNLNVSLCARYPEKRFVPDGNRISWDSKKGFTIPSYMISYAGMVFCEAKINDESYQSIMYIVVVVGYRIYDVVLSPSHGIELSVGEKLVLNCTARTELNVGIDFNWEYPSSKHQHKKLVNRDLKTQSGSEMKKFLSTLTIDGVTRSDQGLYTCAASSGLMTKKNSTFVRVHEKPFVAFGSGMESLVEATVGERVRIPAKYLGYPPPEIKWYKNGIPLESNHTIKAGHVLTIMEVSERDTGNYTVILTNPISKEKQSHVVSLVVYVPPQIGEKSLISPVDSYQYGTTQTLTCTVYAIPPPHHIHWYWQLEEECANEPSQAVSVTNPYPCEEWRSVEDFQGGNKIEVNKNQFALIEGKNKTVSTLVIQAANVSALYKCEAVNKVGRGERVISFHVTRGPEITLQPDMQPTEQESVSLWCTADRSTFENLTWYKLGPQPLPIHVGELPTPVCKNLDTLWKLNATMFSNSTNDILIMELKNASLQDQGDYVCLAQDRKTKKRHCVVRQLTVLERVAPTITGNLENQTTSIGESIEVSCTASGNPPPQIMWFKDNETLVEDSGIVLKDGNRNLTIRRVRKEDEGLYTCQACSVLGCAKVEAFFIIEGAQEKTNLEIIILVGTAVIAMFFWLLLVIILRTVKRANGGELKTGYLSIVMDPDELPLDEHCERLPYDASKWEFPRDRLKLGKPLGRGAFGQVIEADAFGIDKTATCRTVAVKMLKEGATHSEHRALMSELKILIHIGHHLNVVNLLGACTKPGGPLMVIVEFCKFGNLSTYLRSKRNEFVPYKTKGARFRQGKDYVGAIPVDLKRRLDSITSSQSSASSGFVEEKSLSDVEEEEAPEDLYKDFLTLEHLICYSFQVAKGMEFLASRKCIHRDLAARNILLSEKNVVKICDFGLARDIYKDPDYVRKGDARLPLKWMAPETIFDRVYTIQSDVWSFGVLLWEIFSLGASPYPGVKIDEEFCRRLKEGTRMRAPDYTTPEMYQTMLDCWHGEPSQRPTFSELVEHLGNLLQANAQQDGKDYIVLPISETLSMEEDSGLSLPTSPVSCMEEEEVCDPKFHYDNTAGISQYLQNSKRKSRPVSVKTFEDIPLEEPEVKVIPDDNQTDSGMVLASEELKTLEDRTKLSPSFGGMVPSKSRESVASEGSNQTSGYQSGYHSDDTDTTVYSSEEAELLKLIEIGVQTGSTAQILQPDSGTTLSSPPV
High affinity nerve growth factor receptor, sequence (P04629 whole entry): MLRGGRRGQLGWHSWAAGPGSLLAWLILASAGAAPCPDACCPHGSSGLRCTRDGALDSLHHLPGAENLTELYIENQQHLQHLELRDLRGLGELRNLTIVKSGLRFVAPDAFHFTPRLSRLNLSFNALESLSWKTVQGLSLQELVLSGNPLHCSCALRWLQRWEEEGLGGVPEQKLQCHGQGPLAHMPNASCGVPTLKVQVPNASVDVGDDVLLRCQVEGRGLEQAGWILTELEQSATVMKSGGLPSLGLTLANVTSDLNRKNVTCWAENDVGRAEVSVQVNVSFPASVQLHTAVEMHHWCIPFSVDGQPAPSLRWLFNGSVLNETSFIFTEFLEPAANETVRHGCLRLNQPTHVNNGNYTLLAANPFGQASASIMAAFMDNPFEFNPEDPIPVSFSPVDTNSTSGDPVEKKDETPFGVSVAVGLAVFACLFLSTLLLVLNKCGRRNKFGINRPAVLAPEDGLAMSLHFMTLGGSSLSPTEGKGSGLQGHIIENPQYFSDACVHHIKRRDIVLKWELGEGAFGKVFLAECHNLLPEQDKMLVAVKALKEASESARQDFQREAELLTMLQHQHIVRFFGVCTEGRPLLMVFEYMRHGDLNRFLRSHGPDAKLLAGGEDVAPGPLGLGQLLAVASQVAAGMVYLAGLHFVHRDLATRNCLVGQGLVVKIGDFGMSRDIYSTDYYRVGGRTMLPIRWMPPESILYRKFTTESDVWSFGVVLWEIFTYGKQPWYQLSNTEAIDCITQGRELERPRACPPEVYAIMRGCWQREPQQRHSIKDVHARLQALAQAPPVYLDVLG

In the case of `O=C(CCc1cn(Cc2ccc(Cl)cc2)c2ccccc12)Nc1ccccc1`, the inhibition (Splenocyte [1]) is reported as “inactive” and the inhibition (Splenocyte [2]) is reported as “inactive”.

For `O=C(CCc1cn(Cc2ccc(Cl)cc2)c2ccccc12)Nc1cccc2cnccc12`, the inhibition at 90 µM [3] was 17% and the inhibition (Splenocyte [2]) was “inactive”.

For `O=C(CCc1cn(Cc2ccc(Cl)cc2)c2ccccc12)Nc1cccc2ncccc12`, the inhibition (Splenocyte [1]) was “inactive” and the inhibition (Splenocyte [2]) was “inactive”.

`O=C(CCc1cn(Cc2ccc(Cl)cc2)c2ccccc12)Nc1ccc(C(F)(F)F)cc1` gave an inhibition at 90 µM [3] of 18%.

In the case of `Nc1ccc(NC(=O)CCc2cn(Cc3ccc(Cl)cc3)c3ccccc23)cc1`, the inhibition (Splenocyte [1]) is reported as “inactive” and the inhibition (Splenocyte [2]) is reported as “inactive”.

For `O=C(CCc1cn(Cc2ccc(Cl)cc2)c2ccccc12)Nc1ccncc1`, the IC50 [4] was over 100 µM, the IC50 [5] was over 100 µM and the IC50 [6] was 30 µM. For the same compound, the IC50 [7] was over 100 µM, the “inhibition (INH)” value (Mus musculus [8]) was 69% and the IC50 [9] was 17 µM. The IC50 (Aurora kinase A) was over 100 µM, the IC50 [10] was 26 µM and the IC50 [11] was 52 µM. For the same compound, the IC50 [12] was over 100 µM, the inhibition at 90 µM [3] was 87% and the IC50 [13] was 134 µM. For the same compound, the inhibition at 30 µM [14] was 19% and the IC50 [15] was over 100 µM.

With `O=C(CCc1cn(Cc2ccc(Cl)cc2)c2ccccc12)Nc1ccc([N+](=O)[O-])cc1` the IC50 [4] was over 100 µM, the IC50 [5] was over 100 µM and the Activity [16] was “Non-toxic”. The IC50 [6] was 38.1 µM, the inhibition (Mus musculus [17]) was “Active” and the Activity (Mus musculus [18]) was “Non-toxic”. The IC50 [7] was over 100 µM, the inhibition (Splenocyte [19]) was “Dose-dependent effect” and the IC50 [9] was 19.8 µM. The IC50 (Aurora kinase A) was over 100 µM, the IC50 [10] was 33.2 µM and the inhibition (Mus musculus [20]) was “Dose-dependent effect”. The IC50 [11] was 34.2 µM, the IC50 [12] was over 100 µM and the inhibition at 90 µM [3] was 92%. For the same compound, the IC50 [13] was 107 µM, the inhibition at 30 µM [14] was 87% and the IC50 [15] was over 100 µM.

In the case of `O=C(CCc1cn(Cc2ccc(Cl)cc2)c2ccccc12)Nc1cccnc1`, the inhibition at 90 µM [3] is reported as 40% and the inhibition at 30 µM [14] is reported as 28%.

Work on `O=C(CCc1cn(Cc2ccc(Cl)cc2)c2ccccc12)Nc1ccnc2ccccc12` yielded an inhibition at 90 µM [3] of 37% and an inhibition at 30 µM [14] of 20%.

With `O=C(CCc1cn(Cc2ccc(Cl)cc2)c2ccccc12)Nc1ccc2ncccc2c1` the inhibition at 90 µM [3] was 86% and the inhibition (Splenocyte [2]) was “inactive”.

With `N#Cc1ccc(NC(=O)CCc2cn(Cc3ccc(Cl)cc3)c3ccccc23)cc1` the inhibition at 90 µM [3] was 78% and the inhibition at 30 µM [14] was 30%.

With `O=C(CCc1cn(Cc2ccc(Cl)cc2)c2ccccc12)Nc1ccccn1` the inhibition at 90 µM [3] was 26% and the inhibition (Splenocyte [2]) was “inactive”.
